Experimental data published in ChEMBL document CHEMBL1145544, “Probing distal regions of the A2B adenosine receptor by quantitative structure-activity relationship modeling of known and novel agonists” (J Med Chem, 2008).

Biological target: T1, Adenosine receptor A2b (Homo sapiens) (UniProt P29275)
T1 sequence (whole entry): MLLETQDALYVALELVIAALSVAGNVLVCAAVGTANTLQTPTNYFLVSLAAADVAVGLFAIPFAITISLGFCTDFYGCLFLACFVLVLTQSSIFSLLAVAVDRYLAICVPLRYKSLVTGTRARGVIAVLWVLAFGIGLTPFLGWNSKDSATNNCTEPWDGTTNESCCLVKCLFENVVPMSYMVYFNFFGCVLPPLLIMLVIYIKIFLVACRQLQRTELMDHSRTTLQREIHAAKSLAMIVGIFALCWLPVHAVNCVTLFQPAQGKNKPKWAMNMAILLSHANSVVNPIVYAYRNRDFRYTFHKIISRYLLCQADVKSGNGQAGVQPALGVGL
Experiment: Agonist activity human adenosine A2B receptor expressed in CHO cells assessed as stimulation of adenylate cyclase relative to NECA
Assay type: functional, cell-based
Method in brief: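 Stably transfected CHO cells; cAMP accumulation by enzyme immunoassay kit. Relative potency computed as pEC50(compound) minus pEC50(NECA) determined in the same publication.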

SMILES | Activity
CC(C)Nc1nc(C#C[C@H](O)c2ccccc2)nc2c1ncn2[C@@H]1O[C@H](CO)[C@@H](O)[C@H]1O | -0.569
Nc1nc(OCCc2c[nH]c3ccc(I)cc23)nc2c1ncn2[C@@H]1O[C@H](CO)[C@@H](O)[C@H]1O | -1.13
CCCCC#Cc1nc(NC(C)C)c2ncn([C@@H]3O[C@H](CO)[C@@H](O)[C@H]3O)c2n1 | -1.62
Nc1nc(OCCc2c[nH]c3ccc(F)cc23)nc2c1ncn2[C@@H]1O[C@H](CO)[C@@H](O)[C@H]1O | -0.739
CCNC(=O)[C@H]1O[C@@H](n2cnc3c(Nc4ccc(OCC(=O)Nc5ccc(N6CCOCC6)cc5)cc4)ncnc32)[C@H](O)[C@@H]1O | 0.287
CCNC(=O)[C@H]1O[C@@H](n2cnc3c(NNC(=O)c4sccc4C)nc(Cl)nc32)[C@H](O)[C@@H]1O | -0.327
OC[C@H]1O[C@@H](n2cnc3c(Nc4ccccc4)ncnc32)[C@H](O)[C@@H]1O | -1.31
CCNC(=O)[C@H]1O[C@@H](n2cnc3c(NC)ncnc32)[C@H](O)[C@@H]1O | -0.787
CCNC(=O)[C@H]1O[C@@H](n2cnc3c(NNC(=O)Cc4cccs4)nc(Cl)nc32)[C@H](O)[C@@H]1O | -0.576
CCCCC#Cc1nc(N)c2ncn([C@@H]3O[C@H](CO)[C@@H](O)[C@H]3O)c2n1 | -1.62
CCNC(=O)[C@H]1O[C@@H](n2cnc3c(NNC(=O)c4ccc(C)o4)ncnc32)[C@H](O)[C@@H]1O | -0.152
CCNC(=O)[C@H]1O[C@@H](n2cnc3c(Nc4ccc(OCC(=O)NCc5ccccc5)cc4)nc(Cl)nc32)[C@H](O)[C@@H]1O | -0.053
Nc1nc(OCCc2c[nH]c3ccc(O)cc23)nc2c1ncn2[C@@H]1O[C@H](CO)[C@@H](O)[C@H]1O | -0.806
CCNC(=O)[C@H]1O[C@@H](n2cnc3c(N)nc(C#C[C@@H](O)c4ccccc4)nc32)[C@H](O)[C@@H]1O | 1.04
CCNC(=O)[C@H]1O[C@@H](n2cnc3c(NNC(=O)c4ccco4)ncnc32)[C@H](O)[C@@H]1O | 0.29
CCNC(=O)[C@H]1O[C@@H](n2cnc3c(Nc4ccc(OCC(=O)NCc5ccc(OC)cc5)cc4)ncnc32)[C@H](O)[C@@H]1O | -0.19
CCCCC#Cc1nc(NC)c2ncn([C@@H]3O[C@H](CO)[C@@H](O)[C@H]3O)c2n1 | -1.62
CCNC(=O)[C@H]1O[C@@H](n2cnc3c(Nc4ccc(OCC(=O)Nc5ccccc5)cc4)ncnc32)[C@H](O)[C@@H]1O | 1.33
Nc1nc(OCCc2ccccc2)nc2c1ncn2[C@@H]1O[C@H](CO)[C@@H](O)[C@H]1O | -1.4
CCNC(=O)[C@H]1O[C@@H](n2cnc3c(NNC(=O)c4ccc[nH]4)nc(Cl)nc32)[C@H](O)[C@@H]1O | -0.351
CCNC(=O)[C@H]1O[C@@H](n2cnc3c(N)ncnc32)[C@H](O)[C@@H]1O | 0
Nc1nc(OCCc2cc[nH]c2)nc2c1ncn2[C@@H]1O[C@H](CO)[C@@H](O)[C@H]1O | -1.27
CCCCC#Cc1nc(NCC)c2ncn([C@@H]3O[C@H](CO)[C@@H](O)[C@H]3O)c2n1 | -1.62
CCNC(=O)[C@H]1O[C@@H](n2cnc3c(Nc4ccc(OCC(=O)NCc5ccccc5)cc4)ncnc32)[C@H](O)[C@@H]1O | 0.014
Nc1ncnc2c1ncn2[C@@H]1O[C@H](C(=O)NC2CC2)[C@@H](O)[C@H]1O | -0.233
CNc1nc(C#CCCCc2ccccc2)nc2c1ncn2[C@@H]1O[C@H](CO)[C@@H](O)[C@H]1O | -1.62
Nc1nc(OCCc2cccs2)nc2c1ncn2[C@@H]1O[C@H](CO)[C@@H](O)[C@H]1O | -1.1

SMILES | Activity
CCNC(=O)[C@H]1O[C@@H](n2cnc3c(Nc4ccc(OCC(=O)Nc5ccc(Br)cc5)cc4)ncnc32)[C@H](O)[C@@H]1O | 1.17
Nc1nc(OCCc2c[nH]c3cc(Cl)ccc23)nc2c1ncn2[C@@H]1O[C@H](CO)[C@@H](O)[C@H]1O | -0.188
Nc1nc(C#C[C@H](O)c2ccccc2)nc2c1ncn2[C@@H]1O[C@H](CO)[C@@H](O)[C@H]1O | -0.412
CCNC(=O)[C@H]1O[C@@H](n2cnc3c(Nc4ccc(OCC(=O)Nc5ccc(I)cc5C(F)(F)F)cc4)ncnc32)[C@H](O)[C@@H]1O | 0.161
Nc1nc(OCCc2c[nH]c3ccc(Cl)cc23)nc2c1ncn2[C@@H]1O[C@H](CO)[C@@H](O)[C@H]1O | -1.19
CCNC(=O)[C@H]1O[C@@H](n2cnc3c(Nc4ccc(OCC(=O)Nc5ccccc5)cc4)nc(Cl)nc32)[C@H](O)[C@@H]1O | 0.561
CCNC(=O)[C@H]1O[C@@H](n2cnc3c(NNC(=O)c4ccc(C)s4)ncnc32)[C@H](O)[C@@H]1O | -0.232
CCNC(=O)[C@H]1O[C@@H](n2cnc3c(Nc4ccc(OCC(=O)Nc5ccc(I)cc5)cc4)ncnc32)[C@H](O)[C@@H]1O | 0.71
CCNC(=O)[C@H]1O[C@@H](n2cnc3c(NNC(=O)c4ccco4)nc(Cl)nc32)[C@H](O)[C@@H]1O | -0.118
CNc1nc(C#C[C@@H](O)c2ccccc2)nc2c1ncn2[C@@H]1O[C@H](CO)[C@@H](O)[C@H]1O | -0.035
CCNc1nc(OCCc2c[nH]c3ccccc23)nc2c1ncn2[C@@H]1O[C@H](CO)[C@@H](O)[C@H]1O | -1.37
CCNC(=O)[C@H]1O[C@@H](n2cnc3c(Nc4ccc(OCC(=O)Nc5ccc(OC)c(OC)c5)cc4)ncnc32)[C@H](O)[C@@H]1O | 0.533
CC(C)(C)OC(=O)C1CCCN1C[C@@H](O)[C@H](Cc1ccccc1)NC(=O)[C@H](CC(N)=O)NC(=O)OCc1ccccc1 (some centres undefined) | -0.405
Nc1nc(OCCc2c[nH]c3ccc(Br)cc23)nc2c1ncn2[C@@H]1O[C@H](CO)[C@@H](O)[C@H]1O | -0.416
Nc1nc(OCCc2c[nH]c3cc(Br)ccc23)nc2c1ncn2[C@@H]1O[C@H](CO)[C@@H](O)[C@H]1O | 0.0389
CCNC(=O)[C@H]1O[C@@H](n2cnc3c(Nc4ccc(OCC(=O)Nc5ccc(OC)cc5)cc4)nc(Cl)nc32)[C@H](O)[C@@H]1O | -0.366
CCNC(=O)[C@H]1O[C@@H](n2cnc3c(NNC(=O)c4ccc(C)[nH]4)nc(Cl)nc32)[C@H](O)[C@@H]1O | -0.039
CCNC(=O)[C@H]1O[C@@H](n2cnc3c(Nc4ccc(OCC(=O)Nc5ccncc5)cc4)ncnc32)[C@H](O)[C@@H]1O | 0.681
CCNC(=O)[C@H]1O[C@@H](n2cnc3c(N)nc(OCCc4c[nH]c5ccccc45)nc32)[C@H](O)[C@@H]1O | -0.849
CCNC(=O)[C@H]1O[C@@H](n2cnc3c(NNC(=O)c4cccs4)nc(Cl)nc32)[C@H](O)[C@@H]1O | -0.097
Nc1nc(OCCc2c[nH]c3ccccc23)nc2c1ncn2[C@@H]1O[C@H](CO)[C@@H](O)[C@H]1O | -0.33
CCNC(=O)[C@H]1O[C@@H](n2cnc3c(Nc4ccc(OCC(=O)Nc5ccc(OC)cc5)cc4)ncnc32)[C@H](O)[C@@H]1O | 0.68
CCNc1nc(C#C[C@@H](O)c2ccccc2)nc2c1ncn2[C@@H]1O[C@H](CO)[C@@H](O)[C@H]1O | 0.517
CCNC(=O)[C@H]1O[C@@H](n2cnc3c(Nc4ccc(OCC(=O)Nc5cc(OC)cc(OC)c5)cc4)ncnc32)[C@H](O)[C@@H]1O | 0.461
Nc1nc(C#C[C@@H](O)c2ccccc2)nc2c1ncn2[C@@H]1O[C@H](CO)[C@@H](O)[C@H]1O | 0.416
CCNC(=O)[C@H]1O[C@@H](n2cnc3c(Nc4ccc(OCC(=O)Nc5ccc(C(C)(C)C)cc5)cc4)ncnc32)[C@H](O)[C@@H]1O | 0.976
CCNC(=O)[C@H]1O[C@@H](n2cnc3c(Nc4ccc(OCC(=O)Nc5ccc(Cl)cc5)cc4)ncnc32)[C@H](O)[C@@H]1O | 1.1
